Here are results for two compounds from ChEMBL document CHEMBL1123296, “Potential antiatherosclerotic agents. 5. An acyl-CoA:cholesterol O-acyltransferase inhibitor with hypocholesterolemic activity” (J Med Chem, 1986).

The species named for experiment [1] is Rattus norvegicus. Description: Compound was evaluated for the effect on serum lipids in cholesterol-fed rats. The experiment is classed as functional. The method, boiled down: (§1)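 Rats fed diet with 1% cholesterol and 0.5% cholic acid, compound given in the diet at 1, 3 or 10 mg/kg per day. Read-outs were liver cholesterol (mg/g), serum cholesterol and serum triglycerides (mg/dL), each given as mean ± SEM. ED50 was derived from the dose response of liver cholesterol.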

Experiment [2] has as its system Rattus norvegicus. Description: (§2) Effect of serum lipids in cholesterol-fed rats Serum triglyceride at a dose of 1 mg/kg per day of the compound. It counts as functional. The method, boiled down: as §1
Experiment [3] relates to Rattus norvegicus. As to the kind of experiment: Effect of serum lipids in cholesterol-fed rats and Serum cholesterol at a dose of 1 mg/kg per day of the compound. The experiment is classed as functional. The method, boiled down: as §1
The subject of experiment [4] is Rattus norvegicus. As to the kind of experiment: Compound was evaluated for the effect of serum lipids in cholesterol-fed rats Serum triglyceride at a dose of 10 mg/kg per day. It counts as functional. The method, boiled down:
as §1

The species entered for experiment [5] is Rattus norvegicus. As to the kind of experiment: Effective concentration required to effect liver cholesterol concentrations in rat. The experiment is classed as functional. In short, it runs like this: as §1
The test system of experiment [6] is Rattus norvegicus. Described as §2. It counts as functional. In short, it runs like this:
as §1
This is another data set of the same source.

Experiment [7] is filed under the species Rattus norvegicus. Description: Effect of liver Cholesterol absorption in cholesterol-fed rats. It counts as functional. In short, it runs like this:
as §1

In experiment [8] the target is T1, Sterol O-acyltransferase 1 (Homo sapiens, UniProt P35610).
T1 sequence (P35610 whole entry): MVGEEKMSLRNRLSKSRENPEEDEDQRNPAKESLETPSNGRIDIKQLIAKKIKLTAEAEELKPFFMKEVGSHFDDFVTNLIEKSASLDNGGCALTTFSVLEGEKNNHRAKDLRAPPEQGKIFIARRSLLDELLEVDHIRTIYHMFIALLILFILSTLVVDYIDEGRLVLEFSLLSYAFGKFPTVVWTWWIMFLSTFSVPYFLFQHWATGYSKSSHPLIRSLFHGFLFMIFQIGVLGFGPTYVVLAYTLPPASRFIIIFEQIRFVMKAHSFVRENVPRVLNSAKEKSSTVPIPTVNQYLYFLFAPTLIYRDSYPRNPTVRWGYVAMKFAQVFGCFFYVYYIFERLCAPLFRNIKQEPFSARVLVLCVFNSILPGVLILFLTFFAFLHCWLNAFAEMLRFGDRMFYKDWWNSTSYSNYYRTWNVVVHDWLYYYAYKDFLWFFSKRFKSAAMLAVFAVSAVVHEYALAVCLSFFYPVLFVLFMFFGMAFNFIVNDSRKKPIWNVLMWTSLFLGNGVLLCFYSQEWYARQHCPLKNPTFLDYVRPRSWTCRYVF
Description: In vitro inhibitory activity against acyl coenzyme A:cholesterol acyltransferase.

Values joined by “and” are separate entries in the source; they are usually repeats but may differ in a detail not shown here. Equal entries are not always repeated.

In general, ED50 refers to the dose that gives a 50% effect, or the effect in half of the subjects. With `CCCCCCCN(Cc1ccc(CC(C)(C)C)cc1)C(=O)Nc1ccc(F)cc1F` [CL-277082], the Cholesterol was 84 mg/dL in experiment [1]; 211 mg/dL and 357 mg/dL in experiment [3]. In addition, the figures for the Triglycerides in experiment [2], in experiment [4] and in experiment [6] were 132 mg/dL, 77 mg/dL and 121 mg/dL, respectively. The compound further came in with an ED50 in experiment [5] of 5.4 mg/kg. For the same compound, in experiment [7], the Liver cholesterol came out at 15.6 mg/g.

The IC50 is the concentration that inhibits the measured activity by half. For the compound `CC(=O)[C@H]1CC[C@H]2[C@@H]3CCC4=CC(=O)CC[C@]4(C)[C@H]3CC[C@]12C` [PROGESTERONE], in experiment [8], the half-inhibitory concentration (IC50) turned out to be 17 µM.
